Converted amounts (≈) assume the structure as drawn.
Legend:
[1] = Inhibition of HCMV DNA polymerase by scintillation proximity assay; design: species or system Human betaherpesvirus 5
In short: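 Scintillation proximity assay with purified HCMV DNA polymerase, measuring incorporation of ³H-labelled nucleotide into template-primer. IC50 values are means of at least two experiments, with standard deviation where given.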

[2] = system: Human betaherpesvirus 5; assay: Antiviral activity against HCMV Davis by plaque reduction assay; assay type: functional, organism-based; conditions: Human betaherpesvirus 5, Davis
In short: (§1)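 Plaque reduction assays used HCMV Davis strain and HSV-1 KOS strain. IC50 values are means of at least two experiments, with standard deviation where given.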

[3] = Cytotoxicity against HFF cells after 3 days by neutral red dye uptake assay; assay type: cell-based; conditions: human
In short: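 Uninfected, replicating HFF cells were seeded as subconfluent monolayers and exposed to compound for 3 days.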

[4] = system: Human gammaherpesvirus 4; assay: Antiviral activity against EBV lytic replication in GG68 cells after 72 hrs by Southern blot analysis; assay type: functional, organism-based; conditions: human gammaherpesvirus 4, GG68, 72 h
[5] = Inhibition of human polymerase gamma by scintillation proximity assay
[6] = Aqueous solubility of the compound; assay type: physicochemical
[7] = Oral bioavailability in dog; assay type: ADME, organism-based, Canis lupus familiaris; conditions: in vivo
In short: (§2)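 Dosing was intravenous at 5 mg/kg and oral at 15 mg/kg. The vehicle was 80/20 PEG400/0.01 M methanesulfonic acid.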

[8] = system: Human alphaherpesvirus 3; assay: Antiviral activity against VZV Webster by plaque reduction assay; assay type: functional, organism-based; conditions: Human alphaherpesvirus 3, Webster
[9] = system: Human alphaherpesvirus 1; assay: Antiviral activity against HSV1 KOS by plaque reduction assay; assay type: functional, organism-based; conditions: Human alphaherpesvirus 1, KOS; in short: as §1
[10] = Inhibition of human polymerase delta by scintillation proximity assay
[11] = Inhibition of VZV DNA polymerase by scintillation proximity assay; design: species or system Human alphaherpesvirus 3
[12] = Oral bioavailability in rat; assay type: ADME, organism-based; conditions: in vivo; in short: as §2
[13] = molecular target: T1, DNA polymerase catalytic subunit (Human herpesvirus 1 (strain KOS) (HHV-1) (Human herpes simplex virus1), UniProt P04292); assay: Inhibition of HSV1 DNA polymerase by scintillation proximity assay; design: species or system Human alphaherpesvirus 1
T1 sequence (P04292 whole entry): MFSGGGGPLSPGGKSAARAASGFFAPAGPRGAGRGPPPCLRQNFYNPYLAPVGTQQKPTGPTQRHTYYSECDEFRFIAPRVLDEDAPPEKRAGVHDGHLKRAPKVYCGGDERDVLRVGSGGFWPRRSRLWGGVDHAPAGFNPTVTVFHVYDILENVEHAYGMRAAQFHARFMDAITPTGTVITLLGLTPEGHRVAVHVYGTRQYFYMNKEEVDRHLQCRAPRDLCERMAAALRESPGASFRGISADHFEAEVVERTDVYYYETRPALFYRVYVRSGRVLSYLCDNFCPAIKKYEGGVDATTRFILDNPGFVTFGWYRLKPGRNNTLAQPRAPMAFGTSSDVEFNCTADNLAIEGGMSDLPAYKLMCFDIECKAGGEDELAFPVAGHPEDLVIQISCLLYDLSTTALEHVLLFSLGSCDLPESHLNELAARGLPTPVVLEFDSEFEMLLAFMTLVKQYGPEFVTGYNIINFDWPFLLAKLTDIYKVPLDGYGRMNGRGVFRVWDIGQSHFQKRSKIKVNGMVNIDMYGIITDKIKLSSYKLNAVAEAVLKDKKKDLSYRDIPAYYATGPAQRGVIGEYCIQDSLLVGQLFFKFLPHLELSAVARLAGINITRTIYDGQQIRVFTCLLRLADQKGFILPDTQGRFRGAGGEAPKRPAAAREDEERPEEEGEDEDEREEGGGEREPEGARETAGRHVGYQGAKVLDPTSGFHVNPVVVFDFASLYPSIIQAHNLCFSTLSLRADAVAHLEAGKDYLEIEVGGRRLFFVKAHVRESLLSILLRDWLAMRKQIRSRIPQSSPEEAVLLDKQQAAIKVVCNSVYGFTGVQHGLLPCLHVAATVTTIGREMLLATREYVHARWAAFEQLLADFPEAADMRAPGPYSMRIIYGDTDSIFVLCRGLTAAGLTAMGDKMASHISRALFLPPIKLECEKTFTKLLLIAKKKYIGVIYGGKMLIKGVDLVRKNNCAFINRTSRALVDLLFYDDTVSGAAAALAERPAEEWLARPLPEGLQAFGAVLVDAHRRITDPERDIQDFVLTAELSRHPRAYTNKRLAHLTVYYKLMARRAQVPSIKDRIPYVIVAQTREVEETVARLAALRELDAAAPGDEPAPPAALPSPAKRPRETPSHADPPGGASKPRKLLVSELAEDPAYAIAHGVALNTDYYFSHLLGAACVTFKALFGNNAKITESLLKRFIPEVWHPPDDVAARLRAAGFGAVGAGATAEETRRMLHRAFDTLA

[14] = Inhibition of human polymerase alpha by scintillation proximity assay

| SMILES | IC50 [1] [nM] | IC50 [2] [nM] | further results |
| --- | --- | --- | --- |
| CN(Cc1cc2c(=O)c(C(=O)NCc3ccc(Cl)cc3)cn(CCc3ccccc3)c2o1)C[C@@H](O)c1ccco1 | 690 |  |  |
| CN(Cc1cc2c(=O)c(C(=O)NCc3ccc(Cl)cc3)cn(C3CC3)c2o1)C[C@@H](O)c1ccco1 | 420 | 1200 |  |
| Nc1nc(O)c2ncn(COC(CO)CO)c2n1 [GANCICLOVIR] |  |  | CC50 at 72 h [3]: > 100 µM |
| CN(Cc1cc2c(=O)c(C(=O)NCc3ccc(Cl)cc3)cn(-c3ccccc3)c2o1)C[C@@H](O)c1ccco1 | 830 |  |  |
| CN(Cc1cc2c(=O)c(C(=O)NCc3ccc(F)cc3)cn(C)c2o1)C[C@@H](O)c1ccco1 | 610 |  |  |
| CCn1cc(C(=O)NCc2ccc(Cl)cc2)c(=O)c2cc(CN(C)C[C@@H](O)c3ccco3)oc21 | 510 | 700 |  |
| CN(Cc1cc2c(=O)c(C(=O)NCc3ccc(Cl)cc3)cn(-c3ccccn3)c2o1)C[C@@H](O)c1ccco1 | 140 | 50 |  |
| CN(Cc1cc2c(=O)c(C(=O)NCc3ccc(F)c(F)c3)cn(C)c2o1)C[C@@H](O)c1ccco1 | 1020 |  |  |
| CN(Cc1cc2c(=O)c(C(=O)NCc3ccc(Cl)cc3)cn(C)c2o1)C[C@@H](O)c1cnccn1 | 220 | 28 |  |
| CCN(CC)CCn1cc(C(=O)NCc2ccc(Cl)cc2)c(=O)c2cc(CN(C)C[C@@H](O)c3ccco3)oc21 | 3920 |  |  |
| Cc1ccc(CNC(=O)c2cn(C)c3oc(CN(C)C[C@@H](O)c4ccco4)cc3c2=O)cc1 | 3140 |  |  |
| Nc1nc2c(ncn2COCCO)c(=O)[nH]1 [ACYCLOVIR] |  | > 20000 | CC50 at 72 h [3]: > 100 µM |
| CN(Cc1cc2c(=O)c(C(=O)NCc3ccc(Br)cc3)cn(C)c2o1)C[C@@H](O)c1ccco1 | 340 |  |  |
| CN(Cc1cc2c(=O)c(C(=O)NCc3ccc(Cl)cc3)cn(C)c2s1)C[C@@H](O)c1ccccn1 |  |  | IC50 [4]: 200 nM |
| O=C(O)P(=O)(O)O [FOSCARNET] |  |  | IC50 [5]: < 0.28 µM |
| CCCn1cc(C(=O)NCc2ccc(Cl)cc2)c(=O)c2cc(CN(C)C[C@@H](O)c3ccco3)oc21 | 1120 |  |  |
| CN(Cc1cc2c(=O)c(C(=O)NCc3ccc(C(F)(F)F)cc3)cn(C)c2o1)C[C@@H](O)c1ccco1 | 6450 |  |  |
| CN(Cc1cc2c(=O)c(C(=O)NCc3ccccc3)cn(C)c2o1)C[C@@H](O)c1ccco1 | 11400 |  |  |
| CN(Cc1cc2c(=O)c(C(=O)NCc3ccc(Cl)cc3)cn(C)c2o1)C[C@@H](O)c1ncccn1 | 170 | 360 |  |
| CN(Cc1cc2c(=O)c(C(=O)NCc3ccc(Cl)cc3)cn(C)c2o1)C[C@@H](O)c1ccco1 | 76 | 26 | solubility [6]: 60 µM (≈ 28.2 µg/mL); IC50 [4]: 400 nM; bioavailability [7]: 76%; IC50 [8]: 20 nM; IC50 [9]: 4.3 µM; IC50 [10]: > 20 µM; IC50 [5]: > 20 µM; IC50 [11]: 78 nM; bioavailability [12]: 67%; CC50 at 72 h [3]: > 100 µM; IC50 [13]: 220 nM; IC50 [14]: > 20 µM |
| CN(Cc1cc2c(=O)c(C(=O)NCc3ccc(Cl)cc3)cn(C)c2o1)C[C@@H](O)c1ccccn1 | 220 | 170 | IC50 [8]: 90 nM; IC50 [9]: 5.4 µM; IC50 [10]: > 20 µM; IC50 [5]: > 20 µM; IC50 [11]: 100 nM; CC50 at 72 h [3]: > 100 µM; IC50 [13]: 350 nM; IC50 [14]: > 20 µM |
